Assay results taken from ChEMBL document CHEMBL4024748, “Development of Potent Type I Protein Arginine Methyltransferase (PRMT) Inhibitors of Leukemia Cell Proliferation” (J Med Chem, 2017).
The source made the active and inactive calls. No cut-off for these calls is given here.

Assays:
[1] = molecular target: Protein arginine N-methyltransferase 1 (Rattus norvegicus, UniProt Q63009); assay: Inhibition of rat His-tagged PRMT1 (11 to 353 residues) expressed in Escherichia coli BL21(DE3) incubated for 15 mins followed by substrate addition measured after 60 mins by AlphaLisa method
Sequence of Protein arginine N-methyltransferase 1 (Q63009 whole entry, the tested form may be a part): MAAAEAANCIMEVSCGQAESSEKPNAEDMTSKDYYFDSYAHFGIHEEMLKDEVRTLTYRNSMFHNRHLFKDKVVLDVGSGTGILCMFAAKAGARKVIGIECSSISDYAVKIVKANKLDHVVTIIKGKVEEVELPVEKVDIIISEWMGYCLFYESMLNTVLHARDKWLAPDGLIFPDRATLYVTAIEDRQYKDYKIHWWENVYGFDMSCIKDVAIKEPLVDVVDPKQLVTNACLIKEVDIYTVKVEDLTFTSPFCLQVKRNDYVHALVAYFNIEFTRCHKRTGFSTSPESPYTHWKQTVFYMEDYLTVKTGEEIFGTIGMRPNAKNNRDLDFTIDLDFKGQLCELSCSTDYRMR
How it was run: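 AlphaLISA IC50 run. Compound dispensed to 1% DMSO final, enzyme in 1x assay buffer preincubated 15 min at room temperature. Substrate added and reacted 60 min at RT, then AlphaLISA bead mix added for 60 min at RT in subdued light. IC50 taken from the dose-response fit.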

[2] = molecular target: N-lysine methyltransferase SMYD2 (Homo sapiens) (UniProt Q9NRG4); assay: Inhibition of SMYD2 (unknown origin) at 100 uM incubated for 15 mins followed by substrate addition measured after 240 mins by AlphaLisa method
Sequence of N-lysine methyltransferase SMYD2 (Homo sapiens) (Q9NRG4 whole entry): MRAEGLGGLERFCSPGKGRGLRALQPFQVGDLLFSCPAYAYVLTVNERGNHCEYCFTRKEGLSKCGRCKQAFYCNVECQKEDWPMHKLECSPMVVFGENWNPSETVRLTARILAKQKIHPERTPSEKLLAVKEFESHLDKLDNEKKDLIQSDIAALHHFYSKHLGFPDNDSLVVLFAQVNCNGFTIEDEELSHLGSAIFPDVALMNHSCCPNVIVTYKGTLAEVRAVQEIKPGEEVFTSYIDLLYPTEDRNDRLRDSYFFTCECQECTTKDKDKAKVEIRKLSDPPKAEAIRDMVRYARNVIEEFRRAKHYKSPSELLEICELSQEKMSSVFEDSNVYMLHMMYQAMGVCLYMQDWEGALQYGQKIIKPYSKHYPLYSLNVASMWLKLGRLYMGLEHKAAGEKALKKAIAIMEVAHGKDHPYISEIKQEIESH
How it was run: (§1)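 SMYD2 AlphaLISA at 50 and 100 µM compound, 1% DMSO final. Enzyme preincubated 15 min at RT, then substrate added and reacted 240 min at RT. Bead mix added and incubated 60 min at RT in subdued light before reading.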

U-937 = assay: Cytotoxicity against human U937 cells assessed as decrease in cell viability after 96 hrs by Cell-Titer Glo assay; assay type: functional, cell-based
How it was run: (§2)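 Cells kept at 37°C, 5% CO2, exposed to compound or DMSO control for 96 h. Viability read by CellTiter-Glo luminescence after 2 min shaking to lyse and 10 min at room temperature. Triplicate wells, normalised to control cells. For long-term growth, log-phase seeding densities; cells counted and replated to the starting density with fresh compound on days 4 and 8.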

[3] = molecular target: Histone-lysine N-methyltransferase 2A (Homo sapiens) (UniProt Q03164); assay: Inhibition of MLL1 (unknown origin) at 100 uM incubated for 15 mins followed by substrate addition measured after 60 mins by AlphaLisa method
How it was run: (§3)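 AlphaLISA. Enzyme and substrate in 1x assay buffer, compound at 1% DMSO final. Enzyme preincubated with compound 15 min at room temperature, then substrate added. Reaction 60 min at room temperature, then bead mix added and incubated 60 min under subdued light before signal read.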

[4] = molecular target: N-lysine methyltransferase SMYD2 (Homo sapiens) (UniProt Q9NRG4); assay: Inhibition of SMYD2 (unknown origin) at 50 uM incubated for 15 mins followed by substrate addition measured after 240 mins by AlphaLisa method; how it was run: as §1
[5] = molecular target: Histone-lysine N-methyltransferase EHMT2 (Homo sapiens) (UniProt Q96KQ7); assay: Inhibition of G9a (unknown origin) at 100 uM incubated for 15 mins followed by substrate addition measured after 60 mins by AlphaLisa method; how it was run: as §3
RS4-11 = assay: Cytotoxicity against human RS4:11 cells assessed as decrease in cell viability after 96 hrs by Cell-Titer Glo assay; assay type: functional, cell-based; how it was run: as §2
[6] = molecular target: Protein arginine N-methyltransferase 1 (Rattus norvegicus) (UniProt Q63009); assay: Non-competitive inhibition of rat His-tagged PRMT1 (11 to 353 residues) expressed in Escherichia coli BL21(DE3) in presence of varying concentrations of biotinylated H4 peptide (1 to 21 residues) substrate and fixed [3H]SAM concentration
Sequence of Protein arginine N-methyltransferase 1 (Rattus norvegicus) (Q63009 whole entry, looked up, the tested form may be a part): as the sequence (Q63009 whole entry, the tested form may be a part) above
How it was run: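 Kinetic mode-of-action study using the radiolabel method with His6-rPRMT1(11–353). IC50 measured at varied peptide substrate or varied SAM concentrations, with the other component fixed. 15 min enzyme–compound preincubation, then 60 min reaction at RT with [3H]-SAM, Flashplate capture and Microbeta counting.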

MV4-11 = assay: Cytotoxicity against human MV4-11 cells assessed as decrease in cell viability at 6.25 to 12.5 uM after 96 hrs by Cell-Titer Glo assay; assay type: functional, cell-based; how it was run: as §2
[7] = molecular target: Protein arginine N-methyltransferase 5 (Homo sapiens, UniProt O14744); assay: Inhibition of PRMT5 (unknown origin) incubated for 15 mins followed by substrate addition measured after 60 mins by AlphaLisa method; how it was run: as §3
Sequence of Protein arginine N-methyltransferase 5 (O14744 whole entry): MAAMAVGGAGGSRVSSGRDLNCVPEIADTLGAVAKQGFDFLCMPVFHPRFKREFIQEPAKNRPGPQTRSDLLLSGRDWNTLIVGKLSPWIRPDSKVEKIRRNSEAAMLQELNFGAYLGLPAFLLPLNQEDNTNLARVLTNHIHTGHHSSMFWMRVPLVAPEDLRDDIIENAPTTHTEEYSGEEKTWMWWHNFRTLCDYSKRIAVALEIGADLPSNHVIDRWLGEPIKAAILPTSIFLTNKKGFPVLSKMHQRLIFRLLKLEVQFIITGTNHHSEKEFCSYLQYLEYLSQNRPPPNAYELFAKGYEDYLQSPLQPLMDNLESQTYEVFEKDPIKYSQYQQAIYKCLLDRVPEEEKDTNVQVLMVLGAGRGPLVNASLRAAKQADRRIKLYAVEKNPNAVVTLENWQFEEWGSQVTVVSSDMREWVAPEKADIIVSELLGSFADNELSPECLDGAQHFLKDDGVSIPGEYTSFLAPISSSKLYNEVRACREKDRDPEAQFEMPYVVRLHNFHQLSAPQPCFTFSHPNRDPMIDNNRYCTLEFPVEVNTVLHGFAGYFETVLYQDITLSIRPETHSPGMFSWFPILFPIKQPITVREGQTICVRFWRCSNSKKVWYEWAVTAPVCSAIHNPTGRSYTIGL

[8] = molecular target: Histone-lysine N-methyltransferase EZH2 (Homo sapiens) (UniProt Q15910); assay: Inhibition of EZH2 (unknown origin) at 100 uM incubated for 15 mins followed by substrate addition measured after 60 mins by radioisotope assay
Sequence of Histone-lysine N-methyltransferase EZH2 (Homo sapiens) (Q15910 whole entry, looked up): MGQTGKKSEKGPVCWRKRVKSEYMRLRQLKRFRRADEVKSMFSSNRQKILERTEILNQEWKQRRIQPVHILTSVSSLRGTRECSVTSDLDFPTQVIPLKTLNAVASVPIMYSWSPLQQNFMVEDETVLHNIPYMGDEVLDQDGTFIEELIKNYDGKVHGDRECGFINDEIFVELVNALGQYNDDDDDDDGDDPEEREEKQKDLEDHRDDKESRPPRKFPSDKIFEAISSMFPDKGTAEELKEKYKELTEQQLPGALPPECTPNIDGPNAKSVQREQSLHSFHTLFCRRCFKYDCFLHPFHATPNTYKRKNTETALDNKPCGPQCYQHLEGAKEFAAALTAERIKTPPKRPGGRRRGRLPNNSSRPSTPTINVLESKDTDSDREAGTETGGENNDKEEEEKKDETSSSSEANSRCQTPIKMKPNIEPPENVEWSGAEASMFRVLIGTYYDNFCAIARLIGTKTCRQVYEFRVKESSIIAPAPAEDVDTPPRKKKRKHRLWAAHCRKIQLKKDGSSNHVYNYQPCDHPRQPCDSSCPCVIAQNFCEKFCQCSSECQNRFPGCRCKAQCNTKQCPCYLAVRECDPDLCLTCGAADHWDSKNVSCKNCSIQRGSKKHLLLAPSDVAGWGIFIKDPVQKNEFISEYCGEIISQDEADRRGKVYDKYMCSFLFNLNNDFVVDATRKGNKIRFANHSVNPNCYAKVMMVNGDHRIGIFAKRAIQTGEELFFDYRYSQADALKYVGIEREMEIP

[9] = molecular target: Histone-lysine N-methyltransferase SUV39H1 (Homo sapiens) (UniProt O43463); assay: Inhibition of SUV39H1 (unknown origin) at 100 uM incubated for 15 mins followed by substrate addition measured after 60 mins by AlphaLisa method
Sequence of Histone-lysine N-methyltransferase SUV39H1 (Homo sapiens) (O43463 whole entry): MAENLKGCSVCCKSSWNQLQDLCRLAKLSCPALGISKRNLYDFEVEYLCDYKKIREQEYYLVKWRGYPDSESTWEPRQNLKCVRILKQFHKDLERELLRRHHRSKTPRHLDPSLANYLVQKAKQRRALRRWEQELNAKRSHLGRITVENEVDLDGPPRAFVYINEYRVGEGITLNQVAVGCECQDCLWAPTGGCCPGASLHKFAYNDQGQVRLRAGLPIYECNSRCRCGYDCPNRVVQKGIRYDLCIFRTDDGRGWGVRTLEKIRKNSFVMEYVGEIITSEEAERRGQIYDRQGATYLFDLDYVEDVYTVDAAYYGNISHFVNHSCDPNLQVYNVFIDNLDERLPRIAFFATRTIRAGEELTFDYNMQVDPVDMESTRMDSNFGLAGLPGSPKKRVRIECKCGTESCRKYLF
How it was run: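 SUV39H1 AlphaLISA at 50 and 100 µM compound, 1% DMSO final. Enzyme preincubated 15 min at room temperature, substrate reaction 60 min at RT. Bead mix then added for 60 min at RT in subdued light before signal collection.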

[10] = molecular target: Protein arginine N-methyltransferase 1 (Homo sapiens) (UniProt Q99873); assay: Inhibition of PRMT1 in human MV411 cells assessed as reduction in H4R3me2a levels after 48 hrs by Western blot analysis; assay type: cell-based
Sequence of Protein arginine N-methyltransferase 1 (Homo sapiens) (Q99873 whole entry, looked up): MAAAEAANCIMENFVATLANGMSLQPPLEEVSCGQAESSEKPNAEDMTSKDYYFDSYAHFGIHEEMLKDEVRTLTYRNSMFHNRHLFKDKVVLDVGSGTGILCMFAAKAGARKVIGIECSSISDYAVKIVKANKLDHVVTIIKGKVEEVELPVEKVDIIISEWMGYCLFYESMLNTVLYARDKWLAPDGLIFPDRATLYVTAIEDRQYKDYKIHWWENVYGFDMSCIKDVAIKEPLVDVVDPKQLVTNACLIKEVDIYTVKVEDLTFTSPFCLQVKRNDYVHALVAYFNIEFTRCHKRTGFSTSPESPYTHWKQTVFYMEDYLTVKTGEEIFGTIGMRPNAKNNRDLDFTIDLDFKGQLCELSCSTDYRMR
How it was run: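 MV4-11 cells treated with compound for 48 h. ADMA, SDMA and H4R3me2a read by western blot. Blots blocked in 5% nonfat milk in PBST, primary antibodies overnight at 4°C, HRP anti-rabbit secondary at 1:10000 for 1 h.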

[11] = Cytotoxicity against human HUV-EC-C cells assessed as decrease in cell viability at 6.25 to 25 uM after 96 hrs by Cell-Titer Glo assay; assay type: cell-based
How it was run: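 Normal HUV-EC-C, MRC-5 and RCTEC cells at 37°C, 5% CO2, given compound or DMSO control for 96 h. Viability by CellTiter-Glo luminescence after 2 min shaking and 10 min at room temperature. Triplicate wells, normalised to control cells.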

[12] = molecular target: DNA (cytosine-5)-methyltransferase 1 (Homo sapiens) (UniProt P26358); assay: Inhibition of DNMT1 (unknown origin) at 100 uM incubated for 15 mins followed by substrate addition measured after 60 mins by radioisotope assay
Sequence of DNA (cytosine-5)-methyltransferase 1 (Homo sapiens) (P26358 whole entry): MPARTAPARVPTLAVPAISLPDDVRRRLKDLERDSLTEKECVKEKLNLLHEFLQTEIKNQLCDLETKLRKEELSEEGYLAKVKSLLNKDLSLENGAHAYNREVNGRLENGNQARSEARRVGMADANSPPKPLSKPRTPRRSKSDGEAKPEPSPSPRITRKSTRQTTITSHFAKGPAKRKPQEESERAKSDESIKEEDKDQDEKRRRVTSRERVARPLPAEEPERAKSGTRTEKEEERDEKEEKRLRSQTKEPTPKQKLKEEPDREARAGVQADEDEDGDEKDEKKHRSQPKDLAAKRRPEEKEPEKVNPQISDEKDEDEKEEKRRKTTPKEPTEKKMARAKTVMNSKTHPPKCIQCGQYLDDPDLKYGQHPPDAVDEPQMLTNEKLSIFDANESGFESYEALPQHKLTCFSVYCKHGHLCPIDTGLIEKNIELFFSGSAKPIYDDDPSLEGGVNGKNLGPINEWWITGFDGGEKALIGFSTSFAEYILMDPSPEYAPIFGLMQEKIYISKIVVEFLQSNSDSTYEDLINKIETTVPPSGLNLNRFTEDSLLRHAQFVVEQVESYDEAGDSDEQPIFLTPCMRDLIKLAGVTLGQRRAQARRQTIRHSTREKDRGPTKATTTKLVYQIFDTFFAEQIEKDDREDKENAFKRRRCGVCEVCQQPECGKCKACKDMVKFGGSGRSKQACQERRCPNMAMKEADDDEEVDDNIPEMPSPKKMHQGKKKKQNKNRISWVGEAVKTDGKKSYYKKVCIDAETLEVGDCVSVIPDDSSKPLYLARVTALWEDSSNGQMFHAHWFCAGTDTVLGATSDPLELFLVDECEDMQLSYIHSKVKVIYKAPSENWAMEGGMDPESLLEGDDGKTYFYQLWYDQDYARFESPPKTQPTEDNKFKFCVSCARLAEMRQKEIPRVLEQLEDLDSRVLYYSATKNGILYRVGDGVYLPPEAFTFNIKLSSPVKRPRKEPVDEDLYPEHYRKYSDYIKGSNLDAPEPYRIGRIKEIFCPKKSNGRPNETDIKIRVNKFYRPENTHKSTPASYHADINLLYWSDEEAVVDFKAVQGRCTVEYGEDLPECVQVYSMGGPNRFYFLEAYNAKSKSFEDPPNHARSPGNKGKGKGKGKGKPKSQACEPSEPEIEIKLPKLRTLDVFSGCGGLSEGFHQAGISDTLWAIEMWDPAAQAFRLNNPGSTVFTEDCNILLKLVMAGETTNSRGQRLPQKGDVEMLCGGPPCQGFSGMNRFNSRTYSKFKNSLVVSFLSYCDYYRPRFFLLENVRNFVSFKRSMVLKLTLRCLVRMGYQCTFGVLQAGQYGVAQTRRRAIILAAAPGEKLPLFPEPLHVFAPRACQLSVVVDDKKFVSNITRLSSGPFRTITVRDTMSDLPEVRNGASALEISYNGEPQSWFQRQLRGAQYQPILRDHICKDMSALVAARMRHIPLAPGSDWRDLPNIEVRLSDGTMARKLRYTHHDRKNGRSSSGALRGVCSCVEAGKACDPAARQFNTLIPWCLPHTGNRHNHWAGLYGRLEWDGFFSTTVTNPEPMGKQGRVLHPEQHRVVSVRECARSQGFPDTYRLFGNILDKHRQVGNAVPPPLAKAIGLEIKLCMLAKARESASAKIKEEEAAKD

IC50 [1]: 1.1 nM
inhibition [2]: Active
inhibition [3]: Active
inhibition [4]: Active
inhibition [5]: Active
inhibition [6]: Active
IC50 [7]: > 100000 nM
inhibition [8]: Active
inhibition [9]: Active
inhibition [10]: Dose-dependent effect
inhibition [12]: Active
SMILES: CN(CCN)Cc1ccccc1Sc1ccccc1Cl
Activity (U-937): Dose-dependent effect
Activity (RS4-11): Dose-dependent effect
Activity (MV4-11): Active
Activity [11]: Non-Toxic
